For this series, the system named is MS2 coat protein. Nature of the series: apparent Kd, MS2 coat protein; higher = weaker binding; RNA-MaP array; FMN 200 µM where present. The method, boiled down:
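The apparent Kd is reported as the median of filtered per-cluster binding-curve fits. To get these curves, designs transcribed by stalled E. coli RNA polymerase on Illumina sequencing-chip clusters were titrated with SNAP-549-labelled MS2 coat protein from 0.7 or 1.5 nM, doubling to 3 µM. Titrations were run without and then with constant ligand in 100 mM Tris-HCl pH 7.5, 80 mM KCl, 4 mM MgCl2, BSA, DTT, yeast tRNA and Tween-20, and green signal was normalised to red-channel RNA signal and control-cluster median Fmax.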

Setting [1] is: designed as: ON switch for flavin mononucleotide, no ligand.
The mark [2] stands for this setting: ligand present: flavin mononucleotide, designed as: ON switch for flavin mononucleotide.
The mark [3] stands for this setting: designed as: OFF switch for flavin mononucleotide, no ligand.
The mark [4] stands for this setting: ligand present: flavin mononucleotide, designed as: OFF switch for flavin mononucleotide.

Regarding “AGUGUCAUUUAGAAGGCCUCAUGACAUGAGGAUCACCCAUGUUAUCAUGGGAGGAUAUGGAUGAUAUAGCUACGUUUCGUAGCA”, the apparent Kd – broadly, the concentration giving half-maximal binding under the conditions of the assay – was determined as 233 nM under setting [1] and 78.2 nM under setting [2].
As for “ACGUGUAAGCAGAAGGGUUAGCACAUGAGGAUCACCCAUGUAACAGUGGACAGGAUAUGCGCUCAUGUUGGAUAGGGCCUUCCC”, the “apparent Kd” value under setting [1] stood at 302 nM and the “apparent Kd” value under setting [2] was found to be 67.6 nM.
With “CAUGUCCUCACAGGAUAUGCUGGACUUUGUCCAGCAGAAGGGUGUUAACAUGAGGAUCACCCAUGUGGACAUGAUAUAUUUAAU”, the “apparent Kd” value worked out at 933 nM under setting [1] and 69.8 nM under setting [2].
Taken in the same sequence, the figures for “UUAGGUCGAAACAUGAGGAUCACCCAUGUGUUAUAAUUAAUAUAGGAUAUGUUUAUACUUUUUGGGCAGAAGGAUGAUAUUGCU” were 21.2 nM and 17.9 nM.
Consider “AAACAGGGAGGAUAUACAUAGAUCCUCUAACCUAAUAGGUCACAUGAGGAUCACCCAUGUAGAAGGCCCUUAGG”, for which the “apparent Kd” value by setting is: under setting [3], 12.4 nM; under setting [4], 12.2 nM.
Taken in the same sequence, the figures for “AUACCACGAGGAUAUCGUCUAUUUCACAUGAGGAUCACCCAUGUUAUCUUUGUUUCGUUUCGAGAAGGCGUGUUUU” were 33.1 nM and 23.2 nM.
For the sequence “AGCUGUGGCAGAGGAUAUACUCCUAAAAUCCAUUGCAAAUAGCGAUGGACAUGAGGAUCACCCAUGUAGAAGGCUGUCUCAGCA”, the “apparent Kd” value turned out to be 57.2 nM under setting [3] and 649 nM under setting [4].
In the case of “AUACUUAAUGAAGGAUAUCUUAGCAUAAACCUGAGAGAAGGUCAUUAUUACAUGAGGAUCACCCAUGUUGUAGUUAAUGGGUAA”, the “apparent Kd” value by setting is: under setting [3], 199 nM; under setting [4], 254 nM.
“UCGCUGCGAGGAUAUACAUGAGGAUCACCCAUGUACGGGUCCGGGUCUUCGUCCAUUGGUAGAAGGCGCAGUGA”: the “apparent Kd” value under setting [3] was determined as 23.1 nM and the “apparent Kd” value under setting [4] turned out to be 204 nM.
The matching figures for “CUAACACAUGAGGAUCACCCAUGUGAGGAUAUGCGUACGUUGUCCGUAGGCGACGUGCGCAGAAGGCGCUUGGU”: 55.8 nM and 62.8 nM.
Regarding “AAAACAUGAGGAUCACCCAUGUAAAGAACGGUUAAUAAAUGUGAGGAUAUACUAAAAUUUAGGUAGUAGAAGGCACUGGGUACA”, the “apparent Kd” value worked out at 24.1 nM under setting [1] and 25.7 nM under setting [2].
With “AAAUAGCGAGGAUAUACAUGAGGAUCACCCAUGUGGACUGAUGUCGCAUGAUUCAGUGGUAGAAGGUGCUCAAA”, the “apparent Kd” value turned out to be 90.4 nM under setting [3] and 127 nM under setting [4].
As to “GUGGUCAGACAUGAGGAUCACCCAUGUGGAAUAAAUAAGGAGAAGGAUAUUCAAUAUAGGAUAUAGAAGAAGGUCUGGUUGGUG”, the “apparent Kd” value turned out to be 73.7 nM under setting [1] and 82.7 nM under setting [2].
For “CUCCGCGCUGUCAGGAUAUCCAGGGCCUACCGGCCGGAGAAGGGACAUGAGGAUCACCCAUGUUCGGGUUAGCA”, the “apparent Kd” value amounted to 15.7 nM under setting [3] and 17.6 nM under setting [4].
With “GGACGUCACAUUAACAUGAGGAUCACCCAUGUCAAAAGACAUGAGGAUAUGGAUAAUAAUAUAAACCAGAAGGCAUGGACGUCC”, the “apparent Kd” value came to 526 nM under setting [1] and 29.2 nM under setting [2].
The matching figures for “UGGUACUAGGGAGGAUAUGGGAAGAGACAUGAGGAUCACCCAUGUUUAAGAAUGCCGAGAGGCAACUAGAAGGCCCUAGUACCU”: 38.8 nM and 7.42 nM.
For the sequence “UUACUAUAACAGAAGGCUAGAUAAUAUAUAAAUGGAGGAUAUGUUACAUGAGGAUCACCCAUGUUUCACCCACAUGAGGAUCAC”, the “apparent Kd” value was 16.4 nM under setting [3] and 52.2 nM under setting [4].
In the case of “GGAGCACAUAUUAACAUGAGGAUCACCCAUGUCAAAAGACAUGAGGAUAUGGAUCCGAAAAGGAUCUAGAAGGCAUGGUGCUCC”, the “apparent Kd” value runs as follows: under setting [1], 690 nM; under setting [2], 22.1 nM.
In the case of “CCGUUACAUGAGGAUCACCCAUGUGAGGAUAUCGGGAUGACUGGCAGCGUGCGGGACUCGAGAAGGCACUGGGC”, the “apparent Kd” value came to 46.1 nM under setting [3] and 41.5 nM under setting [4].
The matching figures for “GGUUGGCGAGGAUAUACAUGAGGAUCACCCAUGUGGUCCUGCGGUAGAAUCGCCCUUUGUAGAAGGCGCGGGUC”: 69.5 nM and 72 nM.
Take “CGAGCCUAUGUAAGGAUAUCACGAUAAAACCAGCGUGAGAAGGUACAUGAGGAUCACCCAUGUUCACGACUGGC”: the “apparent Kd” value was 13.9 nM under setting [3] and 14.7 nM under setting [4].
For “CCUCGCCCUCUUGCACAUGAGGAUCACCCAUGUUUUACGUACUAGGAUAUAGCUAUGUUCAAUCGUUAGAAGGAGUUCAUGGAU”, the “apparent Kd” value runs as follows: under setting [3], 110 nM; under setting [4], 105 nM.
Consider “UUAAAUCAUGUAGGAUAUGCAUGGCGAAGCUACGCAGAAGGACAUGAGGAUCACCCAUGUUAUAGCGACCCAGUUCGGUUGCAA”, for which the “apparent Kd” value by setting is: under setting [3], 94.3 nM; under setting [4], 230 nM.
For “GGACGUCACAUUAACAUGAGGAUCACCCAUGUCAAAAGACAUGAGGAUAUGGAUGCGAAACGCAUCCAGAAGGCAUGGACGUCC”, the “apparent Kd” value runs as follows: under setting [1], 629 nM; under setting [2], 41.1 nM.
On to “CCUCGACAUGAGGAUCACCCAUGUCAGGAUAUUGUGUUUUUGGUUUUUUACCUUUAGGCAAGAAGGGAUGUGUG”, for which the “apparent Kd” value under setting [3] is 16 nM and the “apparent Kd” value under setting [4] turned out to be 21.4 nM.
For “UUGUUGUAUGUAGGAUAUGCAUAUUGUUAUUAUGCAGAAGGACAUGAGGAUCACCCAUGUAUAUUAUUAUUAUAUAUUAUAUAU”, the “apparent Kd” value under setting [3] is 27.7 nM and the “apparent Kd” value under setting [4] amounted to 43.9 nM.
Taken in the same sequence, the figures for “AAGAAGUGAGGAUAUGCUGACAAUAUGAAGACUUGAGGUAUGCAGAAGGCACAUGAGGAUCACCCAUGUAAGAA” were 30 nM and 29.7 nM.
Take “GUCAGCUCGUGAGGAUAUACAUCACUGCGAAAGCAGUGUAUUAAGAUCACAUGAGGAUCACCCAUGUAGAAGGCACGAGCUGAU”: the “apparent Kd” value under setting [3] amounted to 43.7 nM and the “apparent Kd” value under setting [4] came to 626 nM.
In the case of “UGGUACUAGGGAGGAUAUGGGAAGAUACAUGAGGAUCACCCAUGUUUAAGAAUGCCGAGAGGCAACUAGAAGGCCCAAGUACCU”, the “apparent Kd” value turned out to be 425 nM under setting [1] and 18.6 nM under setting [2].
Turning to “UCAAUCACUGGAGGAUAUGUACUAAUUUGCGGUUCCUCGAUAUCUCACAUGAGGAUCACCCAUGUACAGAAGGCUAGUCGGAAA”, the “apparent Kd” value is, setting by setting: under setting [3], 783 nM; under setting [4], 99.7 nM.
Take “UGGUCGGAGACAGGAUAUGUGACUGCAUAGUGCACAGAAGGGUCUACAUGAGGAUCACCCAUGUCACCGACCACCAAACAACAA”: the “apparent Kd” value by setting is: under setting [1], 626 nM; under setting [2], 55.2 nM.
On to “GUCCUACAUGAGGAUCACCCAUGUAAGGAUAUGCUAGCGGUCGGAAGACUGACUGCUAGCAGAAGGUACAUGAU”, for which the “apparent Kd” value is 15 nM under setting [3] and 24.5 nM under setting [4].
Take “ACAUGAGGAUCUCCCAUGUAAAAUUAGGAUAUAUAACUACACAUGAGGAUCACCCAUGUUUAACCGUAGAAGGGAUAAAUAAUU”: the “apparent Kd” value is, setting by setting: under setting [1], 986 nM; under setting [2], 1020 nM.
Regarding “GCCAUCGCAUGAGGAUAUGCUCCGGUUUCCGGAGCAGAAGGCAUGUGAUAACACAUGAGGAUCACCCAUGUAGUUAAGAUGGCA”, the “apparent Kd” value by setting is: under setting [1], 5.51 nM; under setting [2], 4.62 nM.
As to “UAAUAAUAAUGAGGAUAUAUACAACAUGAGGAUCACCCAUGUACCCAUGUAGUAGAAGGCAUAUUUUUUGUUAAUAACAUAACU”, the “apparent Kd” value stood at 53.8 nM under setting [1] and 32.1 nM under setting [2].
For the sequence “UUAUGUGUCGUAGGAUAUCAUUAGAUUUGUAAUUUAAUUGUAAUUUACAUAUGAGAAGGACGUUUACAUGAGGAUCACCCAUGU”, the “apparent Kd” value reads like this: under setting [3], 15.9 nM; under setting [4], 14.6 nM.
In the case of “UGAAAUCAUGUAGGAUAUGCAUGGCGAAGCUGCGCAGAAGGACAUGAGGAUCACCCAUGUUAUAGCUACCCAGUUCGGUGGCAA”, the “apparent Kd” value reads like this: under setting [3], 37.3 nM; under setting [4], 171 nM.
As to “AAAGGUGCAGGAUAUGCGUGGAAAAAGUGUAUUCAAAAAAAACAUGAGGAUCACCCAUGUAGAAGGGUACCAAA”, the “apparent Kd” value under setting [3] came to 65.9 nM and the “apparent Kd” value under setting [4] amounted to 180 nM.
With “AGCUCGGGUUAGGAUAUUCGCAGCAAGAUGACCGAAGAAGGGACCACAUGAGGAUCACCCAUGUUUGUUUAGAA”, the “apparent Kd” value came to 25.9 nM under setting [3] and 24.5 nM under setting [4].
Taken in the same sequence, the figures for “ACGACGAAAGUCGAACGAUGUAGCAGAAGGACAUGAGGAUCACCCAUGUCAGCUGUGCAAAACAUGUAGGAUAUGCUACAUCGA” were 6.14 nM and 11.3 nM.
On to “GUUCCACAUGAGGAUCACCCAUGUGAGGAUAUGGAUUCGCUGGCCGUAGCCAGUGGAUCCAGAAGGCGCAUGAU”, for which the “apparent Kd” value runs as follows: under setting [3], 39.9 nM; under setting [4], 153 nM.
In the case of “UUAAAUCAUGUAGGAUAUGCGUGGCGAAGCUAUGCAGAAGGACAUGAGGAUCACCCAUGUUCUGCGGUCUGCGUACAGAUCGCU”, the “apparent Kd” value under setting [3] came out at 18.3 nM and the “apparent Kd” value under setting [4] was 155 nM.
In the case of “AAAUUCUGAGGAUAUCGAUGUUUGUACAUGAGGAUCACCCAUGUCCUUUUUAUUUUUUCCCGAGAAGGCAGUGUAU”, the “apparent Kd” value under setting [3] was 45 nM and the “apparent Kd” value under setting [4] was 35.3 nM.
Take “AGAAAUCAUGUAGGAUAUGCAUGGCGAAGCUACGCAGAAGGACAUGAGGAUCACCCAUGUUAUAGCGUCCGAGAAAGGAUGCAA”: the “apparent Kd” value is, setting by setting: under setting [3], 27.9 nM; under setting [4], 187 nM.
For “UAUACACAUGAGGAUCACCCAUGUGAGGAUAUGUACAACAACCCGACGGUGUUGUUGUACAGAAGGCACAAAUA”, the “apparent Kd” value stood at 80.2 nM under setting [3] and 59.8 nM under setting [4].
For the sequence “ACCAAUGGAGGAUAUACAUGAGGAUCACCCAUGUUUAUCCUACAUAGGUGAAAAAUAUGUAGAAGGCCAUUGGA”, the “apparent Kd” value is, setting by setting: under setting [3], 17 nM; under setting [4], 20.5 nM.
Taken in the same sequence, the figures for “CGGAGGUCAGGAUAUGCAUGGCGGGACUUGCGUCGUGGCGUGCAGAAGGGACAUGAGGAUCACCCAUGUGGAGC” were 82.2 nM and 145 nM.
Taken in the same sequence, the figures for “AUUUUGUCAGGAUAUGAUUAGUAGGAUGAGAGUGCUACUACUUAGAAGGGACAUGAGGAUCACCCAUGUAUUCC” were 16.8 nM and 20 nM.

(Values after the EternaBench riboswitch data.)
